# Test results reported in PMC7249612 (Biochemistry, 2016).
# Tested on: LoxA
# Assay: not given
# Type: biochemical, Pseudomonas aeruginosa
# Settings: substrate of LoxA, 25 mM HEPES pH 7.0
Compound,Kcat,Km [µM]
CCCCC/C=C\C/C=C\CCCCCCCC(=O)O [d31-LA],0.9 (0.1) s^−1,100

# Tested on: LoxA
# Assay: LoxA substrate preference
# Type: biochemical, Pseudomonas aeruginosa
# Settings: initial rate at 10 μM substrate, pH 7.0, relative to AA
# Method in brief: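 His6-tagged LoxA was expressed in E. coli BL21(DE3), purified on Ni-NTA, and dosed by iron content. About 7 nM enzyme started each reaction. Each fatty acid substrate was C18 HPLC-purified and used at 10 μM in 25 mM HEPES pH 7.0 without Triton X-100. Initial rate of conjugated diene formation was followed at 234 nm (ε 25000 M−1cm−1) and expressed relative to the AA rate.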
row,Compound,% AA Rate (10 μM)
1,CCCCC/C=C\C/C=C\C/C=C\CCCCC(=O)O [GLA],44(10) %
2,CC/C=C\C/C=C\C/C=C\CCCCCCCC(=O)O [ALA],78(10) %
3,CC/C=C\C/C=C\C/C=C\C/C=C\C/C=C\CCCC(=O)O [EPA],61(10) %
4,"CCCCC/C=C\C/C=C\C/C=C\CCCCCCC(=O)O [DGLA, Dihomo-gamma-linolenic acid]",44(10) %
5,CCCCC/C=C\C/C=C\CCCCCCCCCC(=O)O [EDA],33(10) %
6,CC/C=C\C/C=C\C/C=C\C/C=C\C/C=C\C/C=C\CCC(=O)O [DHA],72(10) %

# Tested on: LoxA
# Assay: LoxA secondary product profile
# Type: biochemical, Pseudomonas aeruginosa
# Settings: 10 μM substrate, pH 7.0
row,Compound,times slower relative to the Kcat with AA
1,"CCCCCC=CCC=CCC=CC=CC(CCCC(=O)O)OO (stereo not drawn) [5-HpETE, 5-hydroperoxyeicosatetraenoic acid]","100,000 times"
2,"CCCCCC(/C=C/C=C\C/C=C\C/C=C\CCCC(=O)O)OO (stereo not drawn) [15-HpETE, 15-hydroperoxyeicosatetraenoic acid]","10,000 times"
3,CCCCC/C=C\C/C=C\C/C=C\C=C\[C@@H](O)CCCC(=O)O [5-HETE],"100,000 times"
4,CCCCC[C@H](O)/C=C/C=C\C/C=C\C/C=C\CCCC(=O)O [15-HETE],"100,000 times"
